The M2OR odorant receptor database
Numbering of substitutions follows the chain as printed.

Tests used:
Conditions in all cases: stereoisomer not certain
OR5T2 S4G = system: T1, OR5T2 S4G
T1 sequence (whole entry): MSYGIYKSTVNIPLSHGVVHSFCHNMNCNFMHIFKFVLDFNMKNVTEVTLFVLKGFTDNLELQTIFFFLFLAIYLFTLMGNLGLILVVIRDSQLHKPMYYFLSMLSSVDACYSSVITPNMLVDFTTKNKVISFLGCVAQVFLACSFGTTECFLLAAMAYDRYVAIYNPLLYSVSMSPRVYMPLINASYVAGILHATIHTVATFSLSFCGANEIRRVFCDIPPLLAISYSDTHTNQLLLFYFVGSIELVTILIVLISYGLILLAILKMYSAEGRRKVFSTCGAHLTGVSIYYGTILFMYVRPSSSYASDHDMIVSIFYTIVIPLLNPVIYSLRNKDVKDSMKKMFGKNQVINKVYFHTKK
Outline: (§1)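 Whether a receptor–molecule pair is responsive (active) rests on the original authors' judgment that its measured signal was statistically different from baseline. Pairs without that judgment are non-responsive (inactive). Sources used varied assay methods, commonly transient luciferase assays in mammalian cell lines.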

OR5T3 (Homo sapiens) = target: T2, OR5T3 (Homo sapiens) (UniProt Q8NGG3)
T2 sequence (whole entry): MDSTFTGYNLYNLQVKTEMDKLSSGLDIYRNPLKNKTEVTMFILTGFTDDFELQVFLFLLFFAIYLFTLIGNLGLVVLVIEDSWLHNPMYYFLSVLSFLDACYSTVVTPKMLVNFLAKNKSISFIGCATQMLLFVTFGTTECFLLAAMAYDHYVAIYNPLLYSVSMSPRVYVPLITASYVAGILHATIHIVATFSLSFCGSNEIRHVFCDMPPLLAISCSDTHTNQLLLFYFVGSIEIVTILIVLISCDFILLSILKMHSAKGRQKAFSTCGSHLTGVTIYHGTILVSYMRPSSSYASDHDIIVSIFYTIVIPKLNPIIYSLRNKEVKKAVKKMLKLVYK
Outline: as §1

OR5V1 (Homo sapiens) = target: T3, OR5V1 (Homo sapiens) (UniProt Q9UGF6)
T3 sequence (whole entry): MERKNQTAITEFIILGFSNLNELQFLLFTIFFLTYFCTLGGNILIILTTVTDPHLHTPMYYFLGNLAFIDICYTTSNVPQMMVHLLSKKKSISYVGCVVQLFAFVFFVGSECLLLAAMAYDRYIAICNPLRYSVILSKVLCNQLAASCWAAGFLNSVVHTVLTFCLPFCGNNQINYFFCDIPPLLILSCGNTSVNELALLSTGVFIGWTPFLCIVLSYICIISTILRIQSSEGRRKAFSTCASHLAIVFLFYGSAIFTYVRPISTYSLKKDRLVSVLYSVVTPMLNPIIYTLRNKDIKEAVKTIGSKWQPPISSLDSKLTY
Outline: as §1

OR5W2 (Homo sapiens) = target: T4, OR5W2 (Homo sapiens) (UniProt Q8NH69)
T4 sequence (whole entry): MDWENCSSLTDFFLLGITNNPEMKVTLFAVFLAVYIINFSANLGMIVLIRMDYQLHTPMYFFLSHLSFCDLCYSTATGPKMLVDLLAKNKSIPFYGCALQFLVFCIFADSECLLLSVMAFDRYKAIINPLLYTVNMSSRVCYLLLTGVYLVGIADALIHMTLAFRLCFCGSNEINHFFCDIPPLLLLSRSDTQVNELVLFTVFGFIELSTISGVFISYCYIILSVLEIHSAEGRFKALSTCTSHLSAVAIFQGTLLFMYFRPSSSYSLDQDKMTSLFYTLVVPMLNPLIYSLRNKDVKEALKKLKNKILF
Outline: as §1

OR5W2 R189C = system: T5, OR5W2 R189C
T5 sequence (whole entry): T4 sequence (whole entry) with R189C
Outline: as §1

OR6A2 (Homo sapiens) = target: T6, OR6A2 (Homo sapiens) (UniProt O95222)
T6 sequence (whole entry): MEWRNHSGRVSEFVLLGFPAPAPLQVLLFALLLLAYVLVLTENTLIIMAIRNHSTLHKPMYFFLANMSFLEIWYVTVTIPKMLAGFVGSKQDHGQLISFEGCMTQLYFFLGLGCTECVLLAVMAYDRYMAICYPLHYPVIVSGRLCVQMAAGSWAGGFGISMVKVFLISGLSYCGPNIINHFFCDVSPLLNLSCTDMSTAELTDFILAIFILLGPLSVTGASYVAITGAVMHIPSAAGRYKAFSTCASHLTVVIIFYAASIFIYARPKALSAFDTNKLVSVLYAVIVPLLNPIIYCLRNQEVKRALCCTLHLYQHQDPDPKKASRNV
Outline: as §1

OR6A2 I50V = system: T7, OR6A2 I50V
T7 sequence (whole entry): T6 sequence (whole entry) with I50V
Outline: as §1

OR6B1 (Homo sapiens) = target: T8, OR6B1 (Homo sapiens) (UniProt O95007)
T8 sequence (whole entry): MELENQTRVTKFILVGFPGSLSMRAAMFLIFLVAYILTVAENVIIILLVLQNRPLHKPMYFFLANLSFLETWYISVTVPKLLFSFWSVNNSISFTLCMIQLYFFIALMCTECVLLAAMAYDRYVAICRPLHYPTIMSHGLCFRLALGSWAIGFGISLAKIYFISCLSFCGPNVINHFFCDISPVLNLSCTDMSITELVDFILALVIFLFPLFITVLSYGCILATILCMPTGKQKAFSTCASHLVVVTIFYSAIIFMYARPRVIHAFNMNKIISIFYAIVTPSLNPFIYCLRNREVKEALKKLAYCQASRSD
Outline: as §1

OR6B2 (Homo sapiens) = target: T9, OR6B2 (Homo sapiens) (UniProt Q6IFH4)
T9 sequence (whole entry): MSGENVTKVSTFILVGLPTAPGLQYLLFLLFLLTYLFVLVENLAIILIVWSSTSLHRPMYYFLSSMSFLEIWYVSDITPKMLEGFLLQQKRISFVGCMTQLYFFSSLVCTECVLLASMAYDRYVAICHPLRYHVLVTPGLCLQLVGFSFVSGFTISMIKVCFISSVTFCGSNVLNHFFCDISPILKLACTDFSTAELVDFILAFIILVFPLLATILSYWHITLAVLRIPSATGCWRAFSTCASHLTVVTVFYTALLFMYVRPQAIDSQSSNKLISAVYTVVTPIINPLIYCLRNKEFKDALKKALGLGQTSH
Outline: as §1

OR6B2 R122C C179R = system: T10, OR6B2 R122C C179R
T10 sequence (whole entry): T9 sequence (whole entry) with R122C, C179R
Outline: as §1

OR6B3 (Homo sapiens) = target: T11, OR6B3 (Homo sapiens) (UniProt Q8NGW1)
T11 sequence (whole entry): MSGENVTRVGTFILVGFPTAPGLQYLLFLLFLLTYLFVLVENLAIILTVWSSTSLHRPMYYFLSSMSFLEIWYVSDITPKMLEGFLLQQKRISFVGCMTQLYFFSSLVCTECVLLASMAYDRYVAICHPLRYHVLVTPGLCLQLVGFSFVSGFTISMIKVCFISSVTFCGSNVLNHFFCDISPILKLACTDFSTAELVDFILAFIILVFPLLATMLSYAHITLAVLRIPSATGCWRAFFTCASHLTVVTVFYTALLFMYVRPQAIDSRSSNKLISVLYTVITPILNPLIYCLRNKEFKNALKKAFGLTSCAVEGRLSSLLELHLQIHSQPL
Outline: as §1

OR6B3 T48I R131C = system: T12, OR6B3 T48I R131C
T12 sequence (whole entry): T11 sequence (whole entry) with T48I, R131C
Outline: as §1

OR6C1 (Homo sapiens) = target: T13, OR6C1 (Homo sapiens) (UniProt Q96RD1)
T13 sequence (whole entry): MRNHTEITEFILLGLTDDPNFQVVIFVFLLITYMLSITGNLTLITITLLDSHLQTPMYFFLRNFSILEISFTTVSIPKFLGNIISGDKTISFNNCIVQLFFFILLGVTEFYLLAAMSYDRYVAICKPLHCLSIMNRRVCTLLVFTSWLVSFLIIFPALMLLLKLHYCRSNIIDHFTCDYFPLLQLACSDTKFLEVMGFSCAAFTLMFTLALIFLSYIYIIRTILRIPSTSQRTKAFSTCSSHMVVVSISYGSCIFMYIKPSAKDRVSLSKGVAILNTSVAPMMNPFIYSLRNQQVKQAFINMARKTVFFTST
Outline: as §1

OR6C1 C130Y H165D V246I = system: T14, OR6C1 C130Y H165D V246I
T14 sequence (whole entry): T13 sequence (whole entry) with C130Y, H165D, V246I
Outline: as §1

OR6C2 (Homo sapiens) = target: T15, OR6C2 (Homo sapiens) (UniProt Q9NZP2)
T15 sequence (whole entry): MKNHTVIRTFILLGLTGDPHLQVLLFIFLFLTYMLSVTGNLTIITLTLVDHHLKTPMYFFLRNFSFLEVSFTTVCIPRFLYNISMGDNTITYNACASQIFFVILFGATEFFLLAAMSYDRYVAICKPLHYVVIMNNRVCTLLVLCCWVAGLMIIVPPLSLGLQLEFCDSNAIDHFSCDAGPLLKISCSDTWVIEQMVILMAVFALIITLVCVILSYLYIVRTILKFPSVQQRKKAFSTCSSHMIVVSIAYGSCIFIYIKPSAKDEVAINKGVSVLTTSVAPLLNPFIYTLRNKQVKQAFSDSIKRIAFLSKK
Outline: as §1

OR6C3 (Homo sapiens) = target: T16, OR6C3 (Homo sapiens) (UniProt Q9NZP0)
T16 sequence (whole entry): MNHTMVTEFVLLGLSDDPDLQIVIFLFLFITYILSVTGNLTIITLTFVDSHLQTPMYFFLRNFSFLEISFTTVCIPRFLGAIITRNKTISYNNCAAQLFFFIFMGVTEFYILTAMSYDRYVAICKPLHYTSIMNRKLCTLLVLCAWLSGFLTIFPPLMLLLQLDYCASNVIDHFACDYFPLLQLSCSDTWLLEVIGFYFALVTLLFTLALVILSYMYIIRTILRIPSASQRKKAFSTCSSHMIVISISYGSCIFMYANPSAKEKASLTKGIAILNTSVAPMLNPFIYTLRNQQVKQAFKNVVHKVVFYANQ
Outline: as §1

OR6C4 (Homo sapiens) = target: T17, OR6C4 (Homo sapiens) (UniProt Q8NGE1)
T17 sequence (whole entry): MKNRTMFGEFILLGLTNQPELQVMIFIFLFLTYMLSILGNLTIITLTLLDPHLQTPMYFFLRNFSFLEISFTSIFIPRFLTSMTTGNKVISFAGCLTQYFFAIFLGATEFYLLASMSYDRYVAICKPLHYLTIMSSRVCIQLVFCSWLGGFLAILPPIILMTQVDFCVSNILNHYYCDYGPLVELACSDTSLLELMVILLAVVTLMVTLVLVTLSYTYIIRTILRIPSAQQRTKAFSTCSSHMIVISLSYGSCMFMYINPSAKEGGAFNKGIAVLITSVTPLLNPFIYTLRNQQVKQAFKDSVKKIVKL
Outline: as §1

OR6C4 = system: T18, OR6C4
T18 sequence (whole entry): T17 sequence (whole entry) with I37V
Outline: as §1

OR6C6 (Homo sapiens) = target: T19, OR6C6 (Homo sapiens) (UniProt A6NF89)
T19 sequence (whole entry): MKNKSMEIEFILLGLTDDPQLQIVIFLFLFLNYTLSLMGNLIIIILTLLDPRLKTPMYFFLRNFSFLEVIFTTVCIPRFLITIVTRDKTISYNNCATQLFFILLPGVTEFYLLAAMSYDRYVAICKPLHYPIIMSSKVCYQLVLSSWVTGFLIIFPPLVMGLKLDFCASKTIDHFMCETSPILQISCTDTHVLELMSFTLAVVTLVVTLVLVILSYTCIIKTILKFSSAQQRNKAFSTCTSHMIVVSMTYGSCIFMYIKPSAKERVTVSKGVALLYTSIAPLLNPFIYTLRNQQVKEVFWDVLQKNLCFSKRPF
Outline: as §1

OR6C6 M6I = system: T20, OR6C6 M6I
T20 sequence (whole entry): T19 sequence (whole entry) with M6I
Outline: as §1

Measured: odorant receptor agonist call;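 note: active if original authors judged signal statistically different from baseline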

Cc1cnc(C)c(C)n1
inactive: all assays above

CCCC(S)CCOC(C)=O (stereo unspecified)
inactive: all assays above

CCCCC(S)C(C)CO (stereo unspecified)
not listed: OR5T2 S4G | OR5W2 R189C | OR6A2 I50V | OR6B2 R122C C179R | OR6B3 T48I R131C | OR6C1 C130Y H165D V246I | OR6C4 | OR6C6 M6I
inactive: all other assays above

CC1=NC(C)C(C)S1 (stereo unspecified)
inactive: all assays above

CC(CO)CS (stereo unspecified)
not listed: OR5T2 S4G | OR5W2 R189C | OR6A2 I50V | OR6B2 R122C C179R | OR6B3 T48I R131C | OR6C1 C130Y H165D V246I | OR6C4 | OR6C6 M6I
inactive: all other assays above

CCC1OC(C)=C(O)C1=O (stereo unspecified)
inactive: all assays above

CCCCCC(=O)C(C)C(C)=O (stereo unspecified)
not listed: OR5T2 S4G | OR5W2 R189C | OR6A2 I50V | OR6B2 R122C C179R | OR6B3 T48I R131C | OR6C1 C130Y H165D V246I | OR6C4 | OR6C6 M6I
inactive: all other assays above
